# Results taken from PMC11571001 (ACS Medicinal Chemistry Letters, 2024).
# Entries after “also recorded” stand apart in the source; their conditions may differ.
# Tests used:
# [1] = molecular target: full-length human PARP2 (Homo sapiens, UniProt Q9UGN5); assay: PARP2 auto-poly-ADP-ribosylation, immunoblot with anti-PAR antibody; format: biochemical; details: compound 100 μM, 300 μM NAD+
# How it was run: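 Full-length human enzyme was recombinantly expressed in and purified from bacteria. Auto-PARylation was run in the absence and presence of test compound at 100 μM. Immunoblots were probed with anti-PAR antibody and band signal was quantified.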
# [2] = system: HAP1/PARP1-knockout cell lysates; assay: Protein ADP-ribosylation in HAP1/PARP1-KO cell lysates, immunoblot; format: biochemical, human; details: compound 100 μM; 600 μM NAD+; olaparib 100 μM as control
# [3] = molecular target: T1, catalytic domain of human PARP10 (Homo sapiens, UniProt Q53GL7); assay: PARP10 auto-ADP-ribosylation; format: biochemical; details: compound 100 μM; 300 μM NAD+; pan-ADPr binding reagent immunoblot
# T1 sequence (Q53GL7 806-1025 limits assumed): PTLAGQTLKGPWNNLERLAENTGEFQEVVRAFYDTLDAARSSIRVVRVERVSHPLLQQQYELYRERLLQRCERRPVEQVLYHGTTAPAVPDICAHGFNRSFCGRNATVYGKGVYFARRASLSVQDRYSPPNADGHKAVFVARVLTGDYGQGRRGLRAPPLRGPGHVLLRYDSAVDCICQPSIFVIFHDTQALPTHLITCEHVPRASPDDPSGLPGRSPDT
# [4] = system: HAP1 wild-type cell lysates; assay: Protein ADP-ribosylation in HAP1 wild-type cell lysates, immunoblot; format: biochemical, human; details: compound 100 μM; 600 μM NAD+; olaparib 100 μM as control
# [5] = molecular target: catalytic domain of human PARP5a (Homo sapiens, UniProt O95271); assay: PARP5a auto-ADP-ribosylation, immunoblot with pan-ADPr binding reagent; format: biochemical; details: compound 100 μM, 300 μM NAD+
# Chain of catalytic domain of human PARP5a (O95271 1112-1317): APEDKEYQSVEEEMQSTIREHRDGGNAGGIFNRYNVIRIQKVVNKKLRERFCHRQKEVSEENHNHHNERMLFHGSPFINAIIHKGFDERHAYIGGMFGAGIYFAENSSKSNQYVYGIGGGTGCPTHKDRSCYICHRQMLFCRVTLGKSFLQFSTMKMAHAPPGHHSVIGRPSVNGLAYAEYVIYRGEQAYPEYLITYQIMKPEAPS
# [6] = system: HeLa cells; assay: Cellular ADP-ribosylation in H2O2-stimulated HeLa cells; format: cell-based, human; details: H2O2 1 mM, inhibitor 100 μM, 20 minutes
# How it was run: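 HeLa cells were stimulated with H2O2 and treated without or with test compound at 100 μM. Cellular ADP-ribosylation was imaged by confocal microscopy using an AF1521 macrodomain-based pan-ADPr binding reagent. Lysates were immunoblotted with the same pan-ADPr reagent, with anti-GAPDH as loading control. Densitometry was normalized to loading controls, and significance was reported as p < 0.05 and p < 0.01.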
# Chain of full-length human PARP2 (Q9UGN5 whole entry): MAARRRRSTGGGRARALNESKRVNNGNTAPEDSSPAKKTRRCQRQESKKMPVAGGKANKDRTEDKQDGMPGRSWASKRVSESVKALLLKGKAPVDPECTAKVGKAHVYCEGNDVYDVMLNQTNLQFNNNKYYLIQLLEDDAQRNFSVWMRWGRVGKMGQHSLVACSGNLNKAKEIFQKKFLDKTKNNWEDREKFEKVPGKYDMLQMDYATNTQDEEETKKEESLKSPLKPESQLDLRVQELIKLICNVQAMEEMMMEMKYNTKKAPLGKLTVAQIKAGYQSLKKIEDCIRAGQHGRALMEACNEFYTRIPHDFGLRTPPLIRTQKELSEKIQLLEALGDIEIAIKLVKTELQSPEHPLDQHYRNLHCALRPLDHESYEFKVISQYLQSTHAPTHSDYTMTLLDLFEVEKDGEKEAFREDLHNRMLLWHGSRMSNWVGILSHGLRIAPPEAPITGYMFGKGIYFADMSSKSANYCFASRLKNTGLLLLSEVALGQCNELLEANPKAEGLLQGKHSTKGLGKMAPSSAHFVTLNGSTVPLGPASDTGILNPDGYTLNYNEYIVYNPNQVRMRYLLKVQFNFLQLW
compound,measurement,setting,value
CC(=O)c1cccc(COc2ccccc2C(N)=O)c1 [compound 3],inhibition of PARP2-catalyzed auto-modification (PARylation),[1],functions as an inhibitor for PARP2; also recorded: significantly inhibit
same,inhibition of protein ADP-ribosylation in HAP1/PARP1-KO cell lysates,[2],no significant differences to those of olaparib-treated ones and non-modified controls
same,inhibition of PARP10-catalyzed auto-ADP-ribosylation,[3],significantly decreased levels of ADP-ribosylation
same,inhibition of protein ADP-ribosylation in HAP1-WT cell lysates,[4],significantly higher than those of olaparib-treated ones
same,inhibition of PARP5a-catalyzed auto-ADP-ribosylation,[5],significantly decreased levels of ADP-ribosylation
CC(=O)c1cccc([C@@H](C)Oc2ccccc2C(N)=O)c1 [compound 4],inhibition of PARP2-catalyzed auto-modification (PARylation),[1],reduced inhibition activities
CC(=O)c1cccc([C@H](C)Oc2ccccc2C(N)=O)c1 [compound 5],inhibition of PARP2-catalyzed auto-modification (PARylation),[1],reduced inhibition activities
CC(=O)c1cccc(CCOc2ccccc2C(N)=O)c1 [compound 7],effect on cellular ADP-ribosylation triggered by H2O2,[6],no significant impact
CC(=O)c1cccc(CCOc2ccc(F)cc2C(N)=O)c1 [compound 8],effect on cellular ADP-ribosylation triggered by H2O2,[6],no significant impact
CC(=O)c1cccc(CCCOc2ccccc2C(N)=O)c1 [compound 9],inhibition of PARP2-catalyzed auto-modification (PARylation),[1],reduced inhibition activities
"O=C(c1cc(Cc2n[nH]c(=O)c3ccccc23)ccc1F)N1CCN(C(=O)C2CC2)CC1 [olaparib, reference compound]",effect on cellular ADP-ribosylation triggered by H2O2,[6],largely suppressed
